The values below come from PMC5733704 (Bioorganic & medicinal chemistry, 2017).

Usually MIC stands for the lowest concentration found to suppress growth. The term IC50 denotes the concentration that inhibits the measured activity by half.

≈ marks a conversion by molar mass, not a printed value. Entries after “also recorded” stand apart in the source; their conditions may differ.

For one assay, the system named is S. aureus. As to the kind of experiment: MIC against S. aureus, stated across the strains tested. The class given is cell-based. As to conditions: Staphylococcus aureus, read-out: MIC in S. aureus (across strains tested), in μM.
The next assay concerns the target AbFabI (Acinetobacter baumannii, UniProt A0ABX6CD96). As to the kind of experiment: AbFabI enzyme inhibition, NADH fluorescence IC50 assay. The class given is biochemical. As to conditions: for IC50: IC50 against AbFabI, 200 nM AbFabI, 300 μM crotonyl-CoA, 200 μM NADH; for fold higher AbFabI IC50 than compound 23: relative to compound 23.
For another assay, the system named is MDR A. baumannii. As to the kind of experiment: Checkerboard MIC with colistin against MDR A. baumannii. The class given is cell-based.
Assay [1] deals with A. baumannii strain 2208. As to the kind of experiment: Checkerboard MIC with polymixin B nonapeptide against A. baumannii strain 2208. The class given is cell-based.
The next assay deals with T1, SaFabI (Staphylococcus aureus, UniProt Q6GI75).
T1 sequence (Q6GI75 1-256): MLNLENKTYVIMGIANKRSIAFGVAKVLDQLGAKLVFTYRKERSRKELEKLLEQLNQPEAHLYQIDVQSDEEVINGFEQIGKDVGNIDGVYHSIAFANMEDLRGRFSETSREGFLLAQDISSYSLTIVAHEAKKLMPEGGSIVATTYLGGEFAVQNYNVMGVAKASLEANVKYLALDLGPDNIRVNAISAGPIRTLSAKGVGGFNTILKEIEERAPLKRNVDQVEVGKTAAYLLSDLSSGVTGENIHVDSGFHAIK
As to the kind of experiment: SaFabI enzyme inhibition, NADPH fluorescence IC50 assay. The class given is biochemical. As to conditions: for fold improvement in SaFabI IC50 compared to compound 1: relative to compound 1; for fold less potent than compound 8 (SaFabI IC50): relative to compound 8. The essentials:
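NADPH fluorescence was read at 340/460 nm. Test compound ranged 0.4 nM–200 μM. Percent inhibition came from 10-min slopes versus DMSO control. At least two independent runs, each in duplicate. Interference was checked before substrate addition.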

Assay [2] relates to A. baumannii strain 2208. As to the kind of experiment: Checkerboard MIC with colistin against A. baumannii strain 2208. The class given is cell-based.
Assay [3] relates to E. coli strain BW25113 ΔTolC. As to the kind of experiment: MIC, microbroth dilution, E. coli efflux pump mutant. The class given is cell-based. As to conditions: Escherichia coli, BW25113, read-out: MIC E. coli TolC- strain, in μM. For orientation: Dilution methods test growth across graded concentrations, often in twofold steps.
In assay [4] the test system is S. aureus strain RN4220 overexpressing SaFabI. As to the kind of experiment: MIC, microbroth dilution, S. aureus RN4220 overexpressing SaFabI. As to conditions: versus native strain RN4220; 4-fold or higher indicates on-target. The class given is cell-based.
Assay [5] shares this test system. As to conditions: control; cited from earlier work.

With `O=C(Cc1ccccc1Cl)N1CCC(c2ccccc2)C1` (stereo not drawn) [Compound 1], the MIC with S. aureus was 42 to 84 µM (≈ 12.6 to 25.2 µg/mL). The molecule also gave an IC50 on AbFabI of less than 10 µM. The Effect result with MDR A. baumannii and with A. baumannii strain 2208 [1] was “Synergy” throughout.
Turning to `O=C(Cc1ccccc1F)N1CCC(c2ccccc2)C1` (stereo not drawn) [Compound 2], at AbFabI, the IC50 is less than 10 µM. Besides, on SaFabI, the “fold improvement in SaFabI IC50 compared to compound 1” value came out at 2 fold.
For the molecule `COc1ccccc1C1CCN(C(=O)Cc2ccccc2F)C1` (stereo not drawn) [Compound 3], the “fold less potent than compound 8 (SaFabI IC50)” value on SaFabI is listed as 9 fold.
Take `O=C(Cc1cccc(F)c1F)N1CCC(c2ccccc2)C1` (stereo not drawn) [Compound 4]: the IC50 against AbFabI is less than 10 µM.
`COc1ccccc1C1CCN(C(=O)Cc2cccc(F)c2F)C1` (stereo not drawn) [Compound 5]: the “fold less potent than compound 8 (SaFabI IC50)” value at SaFabI is listed as 6 fold.
Molecule `O=C(Cc1c(F)cccc1F)N1CCC(c2ccccc2)C1` (stereo not drawn) [Compound 6] displayed an IC50 against AbFabI of less than 10 µM. Moreover, the “fold improvement in SaFabI IC50 compared to compound 1” value at SaFabI is given as 5 fold.
On to `COc1ccccc1C1CCN(C(=O)Cc2c(F)cccc2F)C1` (stereo not drawn) [Compound 7], for which the IC50 against AbFabI was less than 10 µM. In the assay on A. baumannii strain 2208 [2], the Effect result is reported as “excellent synergy”. Also, the “fold poorer SaFabI inhibitory activity compared to compound 6” value at SaFabI (relative to compound 6) is roughly 3 fold. Also, the “fold less potent than compound 8 (SaFabI IC50)” value on SaFabI is given as 11 fold.
`COc1ccccc1C1CCN(C(=O)Cc2ccccc2Cl)C1` (stereo not drawn) [Compound 8] gave an IC50 on AbFabI of less than 10 µM. For the same molecule, the Effect result with MDR A. baumannii is reported as “Synergy”.
For `COc1ccc(C2CCN(C(=O)Cc3ccccc3Cl)C2)cc1` (stereo not drawn) [Compound 9], the “fold less potent than compound 8 (SaFabI IC50)” value on SaFabI was found to be 25 fold.
For `O=C(Cc1ccccc1Cl)N1CCC(c2ccccn2)C1` (stereo not drawn) [Compound 10], the Effect entry in the assay with A. baumannii strain 2208 [2] was “did not show synergistic behavior; also recorded: No synergy/Synergy”.
The same measure, in the same setting: the value for `O=C(Cc1ccccc1Cl)N1CCC(c2nccs2)C1` (stereo not drawn) [Compound 11] was “did not show synergistic behavior; also recorded: No synergy”.
`O=C(Cc1ccccc1Cl)N1CCC(c2ccc3c(c2)OCO3)C1` (stereo not drawn) [Compound 12] had an IC50 at AbFabI of less than 10 µM. For the same molecule, the “fold change in AbFabI IC50 compared to compound 1” value on AbFabI (relative to compound 1) lay in the range of 2 to 3 fold. Further, in the assay on MDR A. baumannii, the Effect result is reported as “Synergy”.
Take `CC(C)S(=O)(=O)c1ccc(CC(=O)N2CCC(c3ccc4c(c3)OCO4)C2)cc1` (stereo not drawn) [Compound 22]: at AbFabI, the “AbFabI enzyme inhibitory activity (in words)” value is “loss in activity”. Further, the “SaFabI enzyme inhibitory activity (in words)” value on SaFabI was “not tolerated”.
As to `CC(=O)Nc1ccc(/C=C/C(=O)N2CCC(c3ccccc3)C2)cn1` (stereo not drawn) [Compound 23], the Effect entry in the assay on A. baumannii strain 2208 [2] is given as “did not show synergistic behavior; also recorded: No synergy”.
Molecule `COc1ccccc1C1CCN(C(=O)/C=C/c2ccc(NC(C)=O)nc2)C1` (stereo not drawn) [Compound 24] yielded an IC50 on AbFabI of less than 10 µM. Further, the Effect result with MDR A. baumannii and in the assay on A. baumannii strain 2208 [1] was “Synergy” each time. Also, in assay [3], the MIC turned out to be 2 µM (≈ 0.731 µg/mL).
For the molecule `CC(=O)Nc1ccc(/C=C/C(=O)N2CCC(c3ccc4c(c3)OCO4)C2)cn1` (stereo not drawn) [Compound 26], in the assay on A. baumannii strain 2208 [2], the Effect entry is “did not show synergistic behavior; also recorded: No synergy”.
As to `CC(=O)Nc1ccc(/C=C/C(=O)N2CCC(c3nccs3)C2)cn1` (stereo not drawn) [Compound 27], the “fold higher AbFabI IC50 than compound 23” value at AbFabI lay in the range of 15 to 40 fold. Moreover, the Effect result with A. baumannii strain 2208 [2] is listed as “did not show synergistic behavior; also recorded: No synergy”.
Turning to `CC(=O)Nc1ccc(/C=C/C(=O)N2CCC(c3ccccn3)C2)cn1` (stereo not drawn) [Compound 28], the “fold higher AbFabI IC50 than compound 23” value at AbFabI lay within 15 to 40 fold. Further, in the assay with A. baumannii strain 2208 [2], the Effect entry is listed as “did not show synergistic behavior; also recorded: No synergy”.
For `COc1ccccc1C1CCN(C(=O)/C=C/c2ccc(NC(C)=O)cc2)C1` (stereo not drawn) [Compound 29], on AbFabI, the “AbFabI enzyme inhibitory activity (in words)” value is given as “complete loss in enzyme inhibitory activity”. The “SaFabI enzyme inhibitory activity (in words)” value on SaFabI is “complete loss in enzyme inhibitory activity”.
As to `O=C(N[C@H](CO)[C@H](O)c1ccc([N+](=O)[O-])cc1)C(Cl)Cl` [chloramphenicol], the “fold increase in MIC with S. aureus strain overexpressing SaFabI” value in assay [4] is “remained unchanged”.
For the molecule `CC[C@H]1OC(=O)[C@H](C)[C@@H](O[C@H]2C[C@@](C)(OC)[C@@H](O)[C@H](C)O2)[C@H](C)[C@@H](O[C@@H]2O[C@H](C)C[C@H](N(C)C)[C@H]2O)[C@](C)(O)C[C@@H](C)C(=O)[C@H](C)[C@@H](O)[C@]1(C)O` [erythromycin], the “fold increase in MIC with S. aureus strain overexpressing SaFabI” value in assay [4] is “remained unchanged”.
The same measure, in the same setting: next, `CN[C@@H]1[C@H](O[C@H]2[C@H](O[C@H]3[C@H](O)[C@@H](O)[C@H](N=C(N)N)[C@@H](O)[C@@H]3N=C(N)N)O[C@@H](C)[C@]2(O)C=O)O[C@@H](CO)[C@H](O)[C@H]1O` [streptomycin]: “remained unchanged”; `CN(C)[C@@H]1C(O)=C(C(N)=O)C(=O)[C@@]2(O)C(O)=C3C(=O)c4c(O)cccc4[C@@](C)(O)[C@H]3C[C@@H]12` [tetracycline]: “remained unchanged”.
As to `Oc1cc(Cl)ccc1Oc1ccc(Cl)cc1Cl` [triclosan], the “fold increase in MIC with S. aureus strain overexpressing FabI” value in assay [5] is 8 fold.
